Screening data from PubChem BioAssay.
Sampled rows, rich in hits. Any-hit rate of the full collection: about 3%.
5HT1E ag: 5-HT1E (human) receptor agonism; P28566; CHO 5-HT1E Ga15 NFAT-bla reporter, FRET; 0% DMSO wells, 100% control agonist wells; activation, % at 6 µM; 65,000 compounds, 0.69% hits; AID 574;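 active = activation above a set limit, the screen-wide mean activation plus 3 SD, cut at about 8.5% in these data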;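 note: 100% = positive control agonist at 1 µM giving full maximal response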
S1P3 ag: S1P3 (human) receptor agonism. 60,000 compounds, 0.1% hits. S1P3 NFAT-BLA reporter cells, FRET ratio; relative to 1 µM S1P, basal subtracted. AID 373. Q99500. activation, % at 4.5 µM;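 active = activation above the screen-wide mean plus 3 SD, cut at about 4.5% in these data, passing the limit was not always enough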
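material = human S1P3 NFAT-BLA reporter CHO cells | schedule = 4 h compound at 37 °C, 2 h substrate at RT | measured by = fluorescent BLA substrate, ex 405 nm, em 460/535 nm ratio | controls = 1 µM S1P reference | replication = primary once, confirmation triplicate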
5HT1E antag: antagonists of human 5-HT1E serotonin receptor; inhibition, % at 6 µM; CHO 5-HT1E Ga15 NFAT-bla reporter, FRET, antagonist; P28566; 65,000 compounds, 0.99% hits;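 active = inhibition above a set limit, the mean inhibition across every tested compound plus 3 SD, cut at about 29% in these data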;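 note: signal is the 460 over 535 nm emission ratio of beta-lactamase substrate; 0% = agonist plus DMSO wells and 100% = wells without agonist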
5HT1a antag: blocks the human serotonin 5-HT1a receptor | P08908 | CHO 5-HT1a Ga15 NFAT-bla reporter, antagonist mode | inhibition, % at 10 µM | 62,000 compounds, 0.68% hits | AID 612;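 active = inhibition above the mean of all tested compounds plus 3 SD, cut at about 43% in these data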;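 note: receptor stimulated by 5-CT agonist at 100 nM near EC80; beta-lactamase reporter measured by ratiometric fluorescence of a cleavable substrate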
HTR1A agonist: 5-HT1a (human) receptor agonism; P08908; CHO 5-HT1a Ga15 NFAT-bla reporter, FRET ratio; 0% basal, 100% maximal reference agonist; activation, % at 10 µM; 65,000 compounds, 0.56% hits;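 active = activation above the screen-wide mean activation plus 3 SD, cut at about 19% in these data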;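 note: 0% = DMSO wells and 100% = 5-CT at EC100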
S1P1 ag-PAM: agonists and agonism potentiators of human S1P1 receptor. S1P1 CRE-bla cells, forskolin, beta-lactamase FRET, potentiator mode; S1P1 agonist co-added at EC20, 2 nM; 100% = saturating reference agonist, 0% = basal. activation, % at 9.5 µM. 56,000 compounds, 0.57% hits;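 active = activation above a cutoff set at the mean activation of all tested compounds plus 3 SD, cut at about 54% in these data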;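 note: forskolin at 4 µM as EC80 and the EC20 agonist is SEW2871; 100% = SEW2871 at its EC100 plus forskolin at EC80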
Target sequence (P21453 whole entry, looked up): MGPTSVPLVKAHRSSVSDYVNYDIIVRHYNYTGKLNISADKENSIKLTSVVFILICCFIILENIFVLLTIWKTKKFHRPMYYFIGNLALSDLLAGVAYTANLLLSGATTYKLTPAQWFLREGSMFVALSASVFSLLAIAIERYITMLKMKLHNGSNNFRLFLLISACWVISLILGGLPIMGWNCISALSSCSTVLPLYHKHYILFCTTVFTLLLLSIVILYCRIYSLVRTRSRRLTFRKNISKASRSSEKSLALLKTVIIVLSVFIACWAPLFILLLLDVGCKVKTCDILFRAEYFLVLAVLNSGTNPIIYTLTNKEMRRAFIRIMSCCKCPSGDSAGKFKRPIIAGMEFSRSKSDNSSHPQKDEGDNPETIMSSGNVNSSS
Starred values were filed as active, the others as inactive; . = no result shown.

SMILES | 5HT1E ag | S1P3 ag | 5HT1E antag | 5HT1a antag | HTR1A agonist | S1P1 ag-PAM
COc1ccc(C2C=C(c3ccccc3)Nc3nc(CCCO)nn32)cc1 (centres undefined) | 0 | 0 | 24 | 13 | -2 | 8
O=C1CC(NC23CC4CC(CC(C4)C2)C3)C(=O)N1c1ccc2c(c1)OCO2 (centres undefined) | 0 | -1 | 10 | 16 | -3 | .
O=C(COC(=O)CCC1CCCC1)Nc1ccc(Cl)cn1 | 59* | -1 | 1 | -11 | -6 | 9
CC(C)CC(=O)N1CCN(Cc2cccc(F)c2)CC1 | 1 | -1 | 8 | 1 | 0 | -10
CCOC(=O)N1CCN(C2=NC3(CCCCC3)C(C#N)C(=O)N2)CC1 (centres undefined) | 0 | -1 | -4 | 5 | 0 | 21
CC(=O)NC1C(=O)N(CCc2ccccc2)c2ccccc21 (centres undefined) | 14* | -1 | 0 | 17 | 0 | -13
COc1ccc(OC)c(C2=Nn3c(nnc3-c3cccc(OC(C)C)c3)SC2)c1 | 0 | 0 | 38* | 14 | 3 | -8
CN(C)c1cc(-c2ccccc2)nc(N)n1 | 1 | 0 | -8 | 0 | 2 | -10
CCOC(=O)Cc1csc(NC(=O)c2ccc(Br)s2)n1 | -2 | -1 | 12 | 18 | -2 | 66*
Cc1ccc(Nc2cc(C)nn2-c2nc(C)cc(C)n2)cc1 | 1 | -1 | 9 | 17 | -1 | -11
CC1=C(C#N)C(NC(=O)c2ccco2)(C(F)(F)F)C(=O)N1 (centres undefined) | 12* | -1 | 15 | -6 | 0 | -43
Nc1nc2ccc(Oc3ccccc3)cc2s1 | -1 | -1 | 4 | 16 | -2 | 3
O=C(CSc1nc2ccccc2c(=O)n1CC1CCCCC1)N1CCOCC1 | 0 | -4 | 3 | . | 2 | 2
Cc1ccc(Cl)cc1N1CCN(C(=O)C2CCN(c3nnc(-n4cccc4)s3)CC2)CC1 | 3 | -2 | -11 | 5 | 0 | 87*
CCOC(=O)c1[nH]c(COC(=O)C2CC(=O)N(Cc3ccccc3)C2)c(C(=O)OCC)c1C (centres undefined) | 0 | 0 | 10 | 10 | -2 | -6
O=C(NC1CCCc2ccccc21)C1CCN(C(=O)c2sccc2-n2cccc2)CC1 (centres undefined) | 0 | -1 | 7 | 15 | 0 | -1
O=C(CN1C(=O)CCS(=O)(=O)c2ccccc21)Nc1cccc(Cl)c1 | -1 | . | 8 | -8 | -6 | .
COc1ccccc1-c1cc(C(F)(F)F)nc(S(=O)(=O)CCCC(=O)Nc2cc(C)on2)n1 | 0 | 0 | 46* | 10 | -5 | 12
Cn1c(=O)oc2cc(S(=O)(=O)NCCN3CCN(c4ccccc4F)CC3)ccc21 | 0 | 0 | 5 | 57* | -2 | -9
CCOc1ccc(NC(=O)CCN2CCN(c3ccccc3)CC2)cc1 | 0 | -2 | 23 | 68* | 3 | -17
CCC(C)(C(=O)NC1CCCC1)N(Cc1ccco1)C(=O)c1ccccn1 (centres undefined) | 0 | -1 | 2 | 32 | -1 | -1
O=C(c1ccccc1)c1cc2ccccc2o1 | 0 | -1 | -6 | -10 | -2 | -23
Cn1cccc1Cc1nnc(SCC(=O)NC2CCCCC2)n1CCc1ccccc1 | 1 | 0 | 0 | 5 | -3 | 12
COc1ccc(OCc2nnc(SC3CCOC3=O)n2-c2ccccc2)cc1 (centres undefined) | 0 | -1 | 2 | -18 | -2 | -4
Cc1cc(C(=O)CSCc2nnc3n(CCC(C)C)c(=O)c4ccccc4n23)c(C)n1C | -1 | -1 | -3 | 10 | -3 | 12
SMILES | 5HT1E ag | S1P3 ag | 5HT1E antag | 5HT1a antag | HTR1A agonist | S1P1 ag-PAM
CC(=O)Nc1cc(S(=O)(=O)C(F)(F)F)ccc1Cl | 0 | 0 | -8 | 3 | -4 | 4
CCCc1nnc(SCc2ccc(OC)cc2)n1N | 0 | -1 | -7 | 6 | -1 | -40
Nc1ccc2c(C(F)(F)F)cc(=O)oc2c1 | 2 | 1 | 42* | 8 | 6 | 20
CC1(C)Cc2cccc(OCC(O)CNCc3ccccn3)c2O1 (centres undefined) | 0 | -2 | 10 | 21 | -1 | 14
O=C(NCCCn1ccnc1)c1ccco1 | 0 | -1 | -5 | -10 | 20* | 4
CNc1oc(-c2ccc(OCc3ccccc3)cc2)nc1C#N | 0 | 0 | -2 | -24 | -1 | 73*
COC(=O)Cn1cnc2c(nnn2-c2cccc(Cl)c2)c1=O | 0 | 0 | 0 | -5 | -2 | -6
CCC(C)(C(=O)NC1CCCC1)N(Cc1ccco1)C(=O)c1ccc2c(c1)OCO2 (centres undefined) | 0 | -1 | -20 | 49* | -2 | 1
Cc1ccccc1CS(=O)(=O)c1nnc([C@H](CC(C)C)NC(=O)OC(C)(C)C)o1 | 2 | 0 | 36* | 39 | 3 | 59
CCC(Oc1ccccc1)C(=O)N1CCC(C(N)=O)CC1 (centres undefined) | 0 | 1 | -11 | 7 | 20* | .
Cc1nnc(SC(=O)N2c3ccccc3Sc3ccccc32)s1 | 0 | 0 | 24 | 74* | -1 | 115*
Clc1ccc2[nH]c3c(NCCCN4CCOCC4)ncnc3c2c1 | -1 | -2 | 23 | . | 3 | -46
COc1cccc(CNc2nc3ccccc3n2CCN2CCCCC2)c1OC | 1 | -2 | 4 | 43* | -2 | -9
CCC(O)CNc1nc(-n2nc(C)cc2C)nc2sc3c(c12)CCCC3 (centres undefined) | -1 | 1 | 2 | 0 | 2 | -50
CCCCC(=O)NCCc1cc2c(C)ccc(C)c2[nH]c1=O | 1 | 0 | 1 | -6 | 1 | -8
COC(=O)c1cc2sccc2n1CC(=O)N1CCCc2ccccc21 | 0 | -1 | 1 | 17 | -3 | 2
Cc1cccc(N=c2oc3cc(O)ccc3cc2C(N)=O)c1 | 24* | 2 | -15 | -190 | 64* | -105
Cn1c(=O)oc2cc(S(=O)(=O)N3CCN(c4ccccn4)CC3)ccc21 | 1 | 0 | -13 | -1 | 35* | -32
CC(=O)CCc1c(C)c2cc(C)ccc2[nH]c1=O | 1 | -1 | 1 | -10 | -3 | 10
Cc1[nH]c(=O)[nH]c(=O)c1CSc1nnc([C@@H](NC(=O)OC(C)(C)C)C(C)C)o1 | 0 | 0 | -19 | -9 | 0 | 10
C/C=C/Cn1c(SCc2ccc(C)cc2)nc2c1c(=O)[nH]c(=O)n2C | 2 | -1 | 30* | -1 | 0 | -50
